# Screening data as filed in PubChem.
# PHOSPHO1 block: PHOSPHO1 (human) inhibition; Q8TCT1; recombinant PHOSPHO1, absorbance phosphatase assay; inhibition, % at 13.3 µM; 1.1% of 290,000 active; in the data active means inhibition above about 60%
# Target sequence (Q8TCT1 whole entry, looked up): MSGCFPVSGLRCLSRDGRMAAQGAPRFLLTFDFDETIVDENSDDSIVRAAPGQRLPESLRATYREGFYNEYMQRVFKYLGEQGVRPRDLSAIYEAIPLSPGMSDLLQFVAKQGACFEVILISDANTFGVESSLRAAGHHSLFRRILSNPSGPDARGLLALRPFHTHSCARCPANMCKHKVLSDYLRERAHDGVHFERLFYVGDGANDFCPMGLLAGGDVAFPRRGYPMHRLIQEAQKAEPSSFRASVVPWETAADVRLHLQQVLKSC
# TbMetRS inhib: blocks T. brucei methionyl-tRNA synthetase activity; purified T. brucei MetRS, ATP depletion, Kinase-Glo luminescence; inhibition, % at 11.9 µM; 0.4% of 360,000 active;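 active means inhibition above a per-plate cutoff of the control wells' mean inhibition plus 3 SD, cut at about 5.5% in these data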;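 further: 0% = DMSO wells median and 100% = median of wells with control inhibitor compound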
#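 Measured by: Kinase-Glo luciferase luminescence reporting remaining unconsumed ATP. Material: purified T. brucei MetRS enzyme. Doses: 11.9 µM compound single dose, 0.9% DMSO. Medium: HEPES buffer containing pyrophosphatase, BSA, spermine, DTT. Times: 15 min preincubation, 2 h reaction, all 25 °C. Reagent: methionine, ATP and bulk E. coli tRNA.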
# pCIP destab: lowers stability of the mouse p/CIP coactivator protein; decrease of EGFP signal, % at 10 µM; F442A p/CIP-EGFP cells, EGFP fluorescence, 16 h; 0.01% of 290,000 active; Q05BA5;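 active means EGFP signal decrease of at least 30% at 10 µM or well 3 SD below plate mean, unless failing retest; inactive means the rest, including hits failing retest or dose response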
# A3G deaminase: APOBEC3G (human) deaminase inhibition | Q9HC16 | recombinant A3G, ssDNA deamination FAM/TAMRA fluorescence | inhibition, % at 20 µM | 0.28% of 330,000 active | AID 493012;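 active means inhibition of at least 40% at 20 µM, with no more than 30% in the related APOBEC3A deaminase screen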;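 further: plate controls were DMSO wells with A3G for no effect and wells lacking A3G enzyme for full effect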
# Target sequence (Q9HC16 whole entry, looked up): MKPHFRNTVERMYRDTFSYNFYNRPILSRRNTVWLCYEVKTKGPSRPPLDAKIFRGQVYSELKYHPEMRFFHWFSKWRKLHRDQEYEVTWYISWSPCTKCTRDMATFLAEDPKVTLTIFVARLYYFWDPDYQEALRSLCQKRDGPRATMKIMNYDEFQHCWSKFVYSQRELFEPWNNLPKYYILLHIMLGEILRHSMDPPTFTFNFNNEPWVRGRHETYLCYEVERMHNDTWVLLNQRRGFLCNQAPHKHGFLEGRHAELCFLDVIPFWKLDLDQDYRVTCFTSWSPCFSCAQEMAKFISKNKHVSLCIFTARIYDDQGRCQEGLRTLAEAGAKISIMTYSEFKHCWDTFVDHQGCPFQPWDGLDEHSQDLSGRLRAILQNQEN
# APOBEC3A inh: human APOBEC3A DNA deaminase inhibition | inhibition, % at 20 µM | AID 493011 | recombinant A3A, FAM/TAMRA ssDNA deamination fluorescence | 0.41% of 330,000 active | P31941;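 active means at least 40% inhibition at 20 µM here, with at most 30% in a related deaminase screen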;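 further: plate controls were A3A with DMSO for no effect and wells lacking A3A enzyme for full effect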
# A3G conf: confirmation of human APOBEC3G DNA deaminase inhibitors; shares compounds with A3G deaminase; recombinant A3G ssDNA deaminase, UDG/FAM-TAMRA fluorescence; inhibition, % at 20 µM; 72% of 890 active;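 active means inhibition reaching a set limit in any replicate at 20 µM, the limit being 80% of the first screen's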
# UDG A3G counter: E. coli UDG inhibition in APOBEC3G counter-screen; shares compounds with A3G deaminase; UDG counterscreen, FAM/TAMRA oligo fluorescence; inhibition, % at 20 µM; 710 tested, under 10 active;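 active means compounds giving 40% or more inhibition at 20 µM in any one of the three replicates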;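 further: plate controls were DMSO wells with UDG and oligo for no effect and DMSO wells lacking both for full effect; inhibitors lower the FAM signal released by uracil excision and alkaline cleavage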
# * marks the source's active call; other numbers are inactive results; . = no result shown. In the library only some 1.8% were active in any assay of this set; here they are far more common.
SMILES,PHOSPHO1 block,TbMetRS inhib,pCIP destab,A3G deaminase,APOBEC3A inh,A3G conf,UDG A3G counter
Cn1c(-c2ccc(C(C)(C)C)cc2)n[nH]c1=S,69.2*,0.1,-9.2,40.5*,-2.8,73.3*,-0.4
CCN(CC)c1ccc(NC(=O)CCS(=O)(=O)c2ccc(Br)cc2)c(C)c1,6.2,-0.7,-8.1,85.8,70.4,.,.
COc1ccc(NC(=S)Nc2cc(C)[nH]n2)cc1Cl,-132.6,-0.7,-12.2,3.6,-1.8,.,.
Cc1cc(C)c(-n2[nH]nnc2=S)c(C)c1,-115.8,-0.8,-4.3,-4.8,-4.8,.,.
S=c1[nH]nc(-c2ccco2)n1Cc1ccccc1,79.3*,-0.3,-6.7,50.8*,-1.1,72.7*,-3.3
CCOC(=O)c1c(NC(=O)c2ccccc2N(C)S(=O)(=O)c2ccccc2)sc2c1CCCC2,-11.4,0.2,6.9,1.9,0.7,.,.
O=C(Cc1cccs1)Nc1nc2c(ccc3ccccc32)s1,-40.4,-0.1,4.1,-3.1,-0.6,.,.
CN(C)S(=O)(=O)c1ccc(Cl)c(C(=O)NCCNC(=O)c2cc(S(=O)(=O)N(C)C)ccc2Cl)c1,5.5,0.4,-7.2,-1.0,1.7,.,.
N#Cc1cc(-c2ccccc2)[nH]c1-c1nccc2ccccc12,-5.4,-0.6,-18.4,41.4*,2.2,1.1,.
CCN(CC)C(=O)CSc1nc2c(sc(=S)n2-c2ccccc2)c(=O)n1-c1ccc(OC)cc1OC,-81.1,0.3,-4.6,52.6*,1.4,56.4*,-3.8
CC1(C(=O)NS(=O)(=O)Cc2ccccc2C(F)(F)F)CCN1C(=O)c1cccc(F)c1 (stereo not given),.,-0.1,.,.,.,.,.
O=C(Nc1ccc(F)cc1F)c1c(C(F)(F)F)ccnc1Oc1ccc(Cl)cc1,-10.4,-0.6,-8.5,0.5,7.2,.,.
CN(C)c1ccc(/C=C/c2cc[n+]([O-])cc2)cc1,15.6,.,-81.8,-16.6,-11.8,.,.
Cn1cccc1/C=N/n1c(-c2ccccc2)n[nH]c1=S,45.0,-1.6,-11.7,43.2*,-3.0,80.9*,-2.8
O=C(Nc1cccc(S(=O)(=O)Nc2ccccc2F)c1)c1ccc2ccccc2n1,5.5,-0.7,-6.2,55.6*,2.2,60.6*,-3.3
CCOc1ccc(S(=O)(=O)Nc2cc(SCC(=O)O)c(O)c3ccccc23)cc1,-88.6,-0.4,2.4,.,.,.,.
O=C(CN1CCN(c2ccc(O)cc2)CC1)Nc1ccc2c(c1)OCCO2,22.8,-0.5,-3.0,61.7*,1.7,0.8,.
CCc1ccc(N2CSC3=C(C#N)C(c4cccs4)CC(=O)N3C2)cc1 (stereo not given),72.6*,0.5,-1.8,49.2*,16.4,50.1*,-2.0
COC(=O)Cc1c(C)c2ccc(OCC(=O)N3CCCC(C)C3)c(C)c2oc1=O (stereo not given),28.7,-0.1,-3.8,2.0,-4.9,.,.
CCNc1nc(NCC)n2c(SCC(=O)Nc3ccc(CC)cc3)nnc2n1,.,-0.3,.,49.0*,3.4,47.4*,-1.2
S=c1nc[nH]c2c1[nH]c1ccccc12,55.4,0.3,-4.6,47.8*,-4.3,71.3*,-1.0
O=S(=O)(c1cccc(-c2n[nH]c(=S)n2Cc2ccccc2)c1)N1CCOCC1,-65.3,-1.0,-0.8,46.2*,-4.9,72.0*,-7.6
COc1ccc(N(CC(=O)N2CCCCCC2)S(C)(=O)=O)cc1Cl,30.2,-0.3,-3.3,-3.5,-2.4,.,.
COc1ccc2oc(C(=O)Nc3cccc(S(=O)(=O)N4CCOCC4)c3)c(C)c2c1,.,-0.4,.,-10.5,-5.6,.,.
COc1ccc(S(=O)(=O)N2CCOCC2)cc1C(=O)Nc1ccc2c(c1)OCO2,22.6,-0.2,-6.2,-5.3,1.4,.,.
SMILES,PHOSPHO1 block,TbMetRS inhib,pCIP destab,A3G deaminase,APOBEC3A inh,A3G conf,UDG A3G counter
COc1ccccc1CNC(=O)COC(=O)c1ccc(C)s1,.,-0.4,.,-5.4,0.7,.,.
C=C(C)C(=O)Nc1cccc(C2=NOC3(C2)C[C@@H](C(N)=O)N(C(=O)/C(C)=C/C)C3)c1 (stereo not given in full),26.5,-0.1,-3.9,86.2*,13.8,94.6*,.
O=C(Cc1ccc(Cl)cc1Cl)Nc1cccc(S(=O)(=O)Nc2ccccc2F)c1,73.6*,-0.9,12.5,55.9*,7.9,73.9*,-0.2
S=c1[nH]nc(-c2ccco2)n1/N=C/c1ccc(Cl)cc1,-7.1,-0.4,8.2,.,.,.,.
CCOc1ccc(Nc2nc3cc(S(=O)(=O)N(CC)CC)ccc3o2)cc1,19.2,0.3,-13.3,49.5*,1.8,61.5*,-1.1
Cc1cc(C)n(-c2nc(NCCCO)c3c4c(sc3n2)CCCC4)n1,-3.5,-1.1,-18.2,0.8,-0.6,.,.
Cc1ccc(NC(=S)N2CCN(S(=O)(=O)c3ccccc3)CC2)cc1C,13.0,-0.3,-0.9,-6.3,-4.4,.,.
CC1(C)NC(=O)N(CCCCOc2ccc(Br)cc2Cl)C1=O,-13.6,4.4,-5.9,-3.6,-3.8,.,.
CCc1sc(C(=O)Nc2cc(S(=O)(=O)N3CCOCC3)ccc2OC)cc1C,.,-0.5,.,-7.5,-2.0,.,.
COc1cc(-c2n[nH]c(=S)n2-c2ccc(C)cc2)cc(OC)c1OC,-34.0,-0.6,0.0,43.0*,-5.2,68.0*,-4.3
c1ccc(CCc2nn3c(Cn4nnc5ccccc54)nnc3s2)cc1,37.3,-0.2,-5.1,31.9,4.0,.,.
Cn1cccc1/C=N/n1c(-c2ccc(C(C)(C)C)cc2)n[nH]c1=S,-42.6,-1.3,-7.5,2.9,0.1,.,.
O=S(=O)(c1ccc(Nc2ccc3c(c2)OCO3)nc1)N1CCOCC1,13.5,0.0,0.1,43.7*,0.6,0.3,.
Nc1ccccc1SCC(O)Cn1ccc2ccccc21 (stereo not given),.,-0.5,4.6,-9.3,-4.5,.,.
c1ccc2[nH]c(CCCc3nc4ccccc4[nH]3)nc2c1,-2.1,1.0,-5.4,-2.0,-5.9,.,.
Cc1ccc2c(c1)N(CC(=O)Nc1ncccc1C)C(=O)C(C(C)C)O2 (stereo not given),24.7,-0.6,6.6,2.9,-2.1,.,.
O=[N+]([O-])c1cccc(/C=N/n2c(COc3ccccc3)n[nH]c2=S)c1,27.0,-1.1,-32.7,59.2*,0.2,73.2*,-2.6
O=[N+]([O-])c1c(Nc2ccccn2)cc(Cl)c2nonc12,17.7,3.5,-11.1,45.5*,1.9,60.4*,.
CN(C)c1ccc(/C=N/Nc2cccc(C(=O)O)c2)cc1,4.7,-0.7,-3.3,46.5*,1.8,27.2,.
O=C1C2C3C=CC(CO)(O3)C2C(=O)N1c1ccccc1-c1ccccc1 (stereo not given),-4.9,-0.4,-6.9,59.7*,-3.4,68.9*,1.7
Nc1ccc2nc(-c3cccc(-c4nc5ccc(N)cc5[nH]4)n3)[nH]c2c1,37.3,-0.8,-15.1,43.5*,10.4,29.2*,0.8
C[C@@H]1C=C(C(=O)NCc2ccccc2)O[C@H](OCc2ccc(CO)cc2)C1,31.7,-0.1,-1.6,-6.1,-1.1,.,.
O=C(O)COc1ccccc1/C=N/NC(=O)Cc1csc(Nc2cccc(C(F)(F)F)c2)n1,12.2,-0.7,-5.7,54.9*,-1.0,14.9,-4.0
COC(CNC(=O)C(=O)Nc1cc2c3c(c1)CCN3C(=O)CC2)OC,34.4,0.9,-1.3,6.1,0.4,.,.
